Reference: ChEMBL document CHEMBL1649392, “Synthesis of substituted 3-amino-N-phenyl-1H-indazole-1-carboxamides endowed with antiproliferative activity” (Eur J Med Chem, 2011)
Calls of active or inactive are those of the source.

How the values were obtained:
M14 = test: Antiproliferative activity against human M14 cells after 48 hrs by sulforhodamine B assay; type: functional; settings: M14, 48 h; for CC50: read-out: LC50 (the source's name)
Method in brief: (§1)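 NCI 60-cell-line panel covering nine cancer types (leukemia, non-small cell lung, colon, CNS, melanoma, ovarian, renal, prostate, breast). Compounds were first tested at a single dose, then in a five-dose screen (series starting 0.01, 0.1 …) if they met NCI threshold criteria. Reported per line: GI50 (molar concentration inhibiting 50% net growth), TGI (total growth inhibition) and LC50 (50% net cell death).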

KM12 = test: Antiproliferative activity against human KM12 cells after 48 hrs by sulforhodamine B assay; type: functional; settings: KM12, 48 h; for CC50: read-out: LC50 (the source's name); method in brief: as §1
NCI/ADR-RES = test: Antiproliferative activity against human NCI/ADR-RES cells after 48 hrs by sulforhodamine B assay; type: functional; method in brief: as §1
SF-295 = test: Antiproliferative activity against human SF295 cells after 48 hrs by sulforhodamine B assay; type: functional; settings: SF-295, 48 h; method in brief: as §1
CCRF-CEM = test: Antiproliferative activity against human CCRF-CEM cells after 48 hrs by sulforhodamine B assay; type: functional; method in brief: as §1
HT-29 = test: Antiproliferative activity against human HT-29 cells after 48 hrs by sulforhodamine B assay; type: functional; settings: HT-29, 48 h; method in brief: as §1
OVCAR-3 = test: Antiproliferative activity against human OVCAR3 cells after 48 hrs by sulforhodamine B assay; type: functional; settings: OVCAR-3, 48 h; for CC50: read-out: LC50 (the source's name); method in brief: as §1
MCF7 = test: Antiproliferative activity against human MCF7 cells after 48 hrs by sulforhodamine B assay; type: functional; settings: MCF7, 48 h; method in brief: as §1
SK-MEL-2 = test: Antiproliferative activity against human SK-MEL-2 cells after 48 hrs by sulforhodamine B assay; type: functional; settings: SK-MEL-2, 48 h; for CC50: read-out: LC50 (the source's name); method in brief: as §1
HCT-116 = test: Antiproliferative activity against human HCT116 cells after 48 hrs by sulforhodamine B assay; type: functional; settings: HCT-116, 48 h; method in brief: as §1
UACC-62 = test: Antiproliferative activity against human UACC62 cells after 48 hrs by sulforhodamine B assay; type: functional; settings: UACC-62, 48 h; for CC50: read-out: LC50 (the source's name)
Method in brief: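 NCI 60-cell-line panel screen: single dose 10 µM first, then 5-dose testing (0.01, 0.1, … molar series). For each line, GI50 is the molar concentration giving 50% inhibition of net cell growth, TGI gives total inhibition of net growth, and LC50 gives 50% net cell death. Method follows the NCI DTP protocol.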

ACHN = test: Antiproliferative activity against human ACHN cells after 48 hrs by sulforhodamine B assay; type: functional; settings: for CC50: read-out: LC50 (the source's name); method in brief: as §1
EKVX = test: Antiproliferative activity against human EKVX cells after 48 hrs by sulforhodamine B assay; type: functional; settings: for CC50: read-out: LC50 (the source's name); method in brief: as §1
HCT-15 = test: Antiproliferative activity against human HCT15 cells after 48 hrs by sulforhodamine B assay; type: functional; settings: HCT-15, 48 h; method in brief: as §1
MDA-MB-231 = test: Antiproliferative activity against human MDA-MB-231 cells after 48 hrs by sulforhodamine B assay; type: functional; settings: MDA-MB-231, 48 h; for CC50: read-out: LC50 (the source's name); method in brief: as §1
NCI-H23 = test: Antiproliferative activity against human NCI-H23 cells after 48 hrs by sulforhodamine B assay; type: functional; settings: NCI-H23, 48 h; for CC50: read-out: LC50 (the source's name); method in brief: as §1
LOX IMVI = test: Antiproliferative activity against human LOXIMVI cells after 48 hrs by sulforhodamine B assay; type: functional; method in brief: as §1
A498 = test: Antiproliferative activity against human A498 cells after 48 hrs by sulforhodamine B assay; type: functional; settings: A498, 48 h; for CC50: read-out: LC50 (the source's name); method in brief: as §1
SN12C = test: Antiproliferative activity against human SN12C cells after 48 hrs by sulforhodamine B assay; type: functional; settings: for CC50: read-out: LC50 (the source's name); method in brief: as §1
BT-549 = test: Antiproliferative activity against human BT549 cells after 48 hrs by sulforhodamine B assay; type: functional; settings: BT-549, 48 h; for CC50: read-out: LC50 (the source's name); method in brief: as §1
OVCAR-4 = test: Antiproliferative activity against human OVCAR4 cells after 48 hrs by sulforhodamine B assay; type: functional; settings: OVCAR-4, 48 h; for CC50: read-out: LC50 (the source's name); method in brief: as §1
HOP-92 = test: Antiproliferative activity against human HOP92 cells after 48 hrs by sulforhodamine B assay; type: functional; settings: HOP-92, 48 h; method in brief: as §1
HL-60(TB) = test: Antiproliferative activity against human HL-60(TB) cells after 48 hrs by sulforhodamine B assay; type: functional; settings: HL-60, 48 h
Method in brief: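 Tested by the National Cancer Institute in its full tumour cell panel covering nine cancer types, including leukemia. Compounds were first screened at a single dose. Those passing the preset inhibition threshold then went to a 5-dose screen. GI50 is the molar concentration giving 50% inhibition of net cell growth; TGI and LC50 were also derived.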

MDA-MB-435 = test: Antiproliferative activity against human MDA-MB-435 cells after 48 hrs by sulforhodamine B assay; type: functional; settings: MDA-MB-435, 48 h; method in brief: as §1
NCI-H322M = test: Antiproliferative activity against human NCI-H322M cells after 48 hrs by sulforhodamine B assay; type: functional; settings: for CC50: read-out: LC50 (the source's name); method in brief: as §1
PC-3 = test: Antiproliferative activity against human PC3 cells after 48 hrs by sulforhodamine B assay; type: functional; settings: PC-3, 48 h; for CC50: read-out: LC50 (the source's name); method in brief: as §1
SK-MEL-5 = test: Antiproliferative activity against human SK-MEL-5 cells after 48 hrs by sulforhodamine B assay; type: functional; settings: SK-MEL-5, 48 h; method in brief: as §1
K562 = test: Induction of cell cycle arrest in human K562 cells assessed as decrease in accumulation at G2/M phase at 40 uM after 24 hrs by flow cytometric analysis; type: functional, cell-based
Method in brief: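 K562 myeloblastic leukemia cells cultured 24 h with compound at 20, 40 or 60 µM, or untreated. Cells washed in ice-cold PBS and resuspended at 10⁶/mL in hypotonic propidium iodide (50 µg/mL) with 0.03% Nonidet P-40 in 0.1% sodium citrate. After 30 min, DNA content read by flow cytometry; sub-G0/G1, G0/G1, S and G2/M fractions scored.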

[1] = read-out: LC50 (the source's name)

SMILES: Nc1nn(C(=O)Nc2ccc(Cc3ccccc3)cc2)c2ccc(Cl)cc12
- GI50 (M14): 0.0888 µM
- TGI (M14): 14 µM
- CC50 (M14): > 100 µM
- GI50 (KM12): 0.0726 µM
- TGI (KM12): > 100 µM
- CC50 (KM12): > 100 µM
- GI50 (NCI/ADR-RES): 11 µM
- TGI (NCI/ADR-RES): 39.1 µM
- CC50 (NCI/ADR-RES; [1]): > 100 µM
- GI50 (SF-295): 0.0515 µM
- LC50 (SF-295): > 100 µM
- TGI (SF-295): 24.2 µM
- GI50 (CCRF-CEM): 1.23 µM
- LC50 (concentration causing 50% net cell death) (CCRF-CEM): > 100 µM
- TGI (CCRF-CEM): 34.4 µM
- GI50 (HT-29): 1.15 µM
- LC50 (concentration giving 50% net cell death) (HT-29): 79.1 µM
- TGI (HT-29): 24 µM
- GI50 (OVCAR-3): 6.66 µM
- TGI (OVCAR-3): 20.8 µM
- CC50 (OVCAR-3): 48.2 µM
- GI50 (MCF7): 0.395 µM
- TGI (MCF7): 18.8 µM
- CC50 (MCF7; [1]): 84 µM
- GI50 (SK-MEL-2): 33.6 µM
- TGI (SK-MEL-2): > 100 µM
- CC50 (SK-MEL-2): > 100 µM
- GI50 (HCT-116): 0.467 µM
- LC50 (concentration causing 50% net cell death) (HCT-116): 77.2 µM
- TGI (HCT-116): 25.1 µM
- GI50 (UACC-62): 0.0412 µM
- TGI (UACC-62): > 100 µM
- CC50 (UACC-62): > 100 µM
- GI50 (ACHN): 0.0468 µM
- TGI (ACHN): 17.4 µM
- CC50 (ACHN): > 100 µM
- GI50 (EKVX): 3.19 µM
- TGI (EKVX): 97.6 µM
- CC50 (EKVX): > 100 µM
- GI50 (HCT-15): 0.0458 µM
- LC50 (concentration causing 50% net cell death) (HCT-15): > 100 µM
- TGI (HCT-15): > 100 µM
- GI50 (MDA-MB-231): 5.33 µM
- TGI (MDA-MB-231): 37.6 µM
- CC50 (MDA-MB-231): > 100 µM
- GI50 (NCI-H23): 5.34 µM
- TGI (NCI-H23): 68.4 µM
- CC50 (NCI-H23): > 100 µM
- GI50 (LOX IMVI): 0.0503 µM
- LC50 (concentration causing 50% net cell death) (LOX IMVI): 53.2 µM
- TGI (LOX IMVI): 18.4 µM
- GI50 (A498): 16.1 µM
- TGI (A498): 60.7 µM
- CC50 (A498): > 100 µM
- GI50 (SN12C): 14.6 µM
- TGI (SN12C): 42.9 µM
- CC50 (SN12C): > 100 µM
- GI50 (BT-549): 5.88 µM
- TGI (BT-549): 44 µM
- CC50 (BT-549): > 100 µM
- GI50 (OVCAR-4): 5.73 µM
- TGI (OVCAR-4): 34.3 µM
- CC50 (OVCAR-4): > 100 µM
- GI50 (HOP-92): 10.7 µM
- LC50 (HOP-92): > 100 µM
- TGI (HOP-92): 33.7 µM
- GI50 (HL-60(TB)): 2.62 µM
- TGI (HL-60(TB)): 42.1 µM
- CC50 (HL-60(TB); [1]): > 100 µM
- GI50 (MDA-MB-435): 0.0813 µM
- TGI (MDA-MB-435): > 100 µM
- CC50 (MDA-MB-435; [1]): > 100 µM
- GI50 (NCI-H322M): 18.2 µM
- TGI (NCI-H322M): > 100 µM
- CC50 (NCI-H322M): > 100 µM
- GI50 (PC-3): 2.9 µM
- TGI (PC-3): 44.3 µM
- CC50 (PC-3): > 100 µM
- GI50 (SK-MEL-5): 0.283 µM
- TGI (SK-MEL-5): 21.1 µM
- CC50 (SK-MEL-5; [1]): 80.2 µM
- Activity (K562): Active

SMILES: Nc1nn(C(=O)Nc2ccc(Cc3ccccc3)cc2)c2ccccc12
- TGI (M14): > 100 µM
- CC50 (M14): > 100 µM
- TGI (KM12): > 100 µM
- CC50 (KM12): > 100 µM
- GI50 (SF-295): 0.53 µM
- LC50 (SF-295): > 100 µM
- TGI (SF-295): > 100 µM
- TGI (OVCAR-3): 63.1 µM
- CC50 (OVCAR-3): > 100 µM
- TGI (SK-MEL-2): > 100 µM
- CC50 (SK-MEL-2): > 100 µM
- LC50 (concentration causing 50% net cell death) (HCT-116): > 100 µM
- TGI (HCT-116): > 100 µM
- TGI (UACC-62): > 100 µM
- CC50 (UACC-62): > 100 µM
- CC50 (ACHN): > 100 µM
- TGI (EKVX): 92 µM
- CC50 (EKVX): > 100 µM
- LC50 (concentration causing 50% net cell death) (HCT-15): > 100 µM
- TGI (HCT-15): > 100 µM
- CC50 (MDA-MB-231): > 100 µM
- TGI (NCI-H23): 83.5 µM
- CC50 (NCI-H23): > 100 µM
- TGI (A498): 31.5 µM
- CC50 (A498): 59.6 µM
- TGI (SN12C): 28 µM
- CC50 (SN12C): 60.6 µM
- TGI (BT-549): 39.6 µM
- CC50 (BT-549): > 100 µM
- TGI (OVCAR-4): 40.4 µM
- CC50 (OVCAR-4): > 100 µM
- LC50 (HOP-92): > 100 µM
- TGI (HOP-92): 42.6 µM
- TGI (NCI-H322M): > 100 µM
- CC50 (NCI-H322M): > 100 µM
- TGI (PC-3): 51.1 µM
- CC50 (PC-3): > 100 µM
